ChEMBL document CHEMBL1142960, “Synthesis and structure-activity relationships for 2,4-dinitrobenzamide-5-mustards as prodrugs for the Escherichia coli nfsB nitroreductase in gene therapy” (J Med Chem, 2007)
Converted amounts (≈) assume the structure as drawn.

Experiments:
[1] = Solubility in alpha MEM; type: physicochemical
How it was run: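 Solubility (mM) in α-MEM with 5% fetal calf serum at ambient temperature, measured by HPLC.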

WiDr [2] = experiment: Antiproliferative activity against human WiDr NTRneo cells after 18 hrs; type: functional, cell-based
[3] = Toxicity in ip dosed CD1 nude mouse in DMSO; type: organism-based; details: in vivo
How it was run: (§1)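 Maximum tolerated dose (MTD) determined in CD-1 nude mice after a single i.p. injection of prodrug, given in the vehicle named in each line.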

V79 [4] = experiment: Clonogenic survival of 97% V79 NTRoua cells in co-cultures with 3% V79 NTRpuro cells after 5 hrs by MCL assay; type: functional, Cricetulus griseus
How it was run: (§2)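 Multicellular layer cocultures of 3% V79-NTRpuro activators and 97% V79oua NTR-ve targets (ouabain-resistant), exposed to prodrug for 5 h. MCLs were then trypsin-dissociated and plated in ouabain or puromycin selective media for clonogenic survival. C10 (10% survival) interpolated for activators and targets; AC/TC ratio derived. Mean with SEM or range over independent experiments.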

V79 [5] = experiment: Antiproliferative activity against chinese hamster wild-type V79 NTR-ve cells after 18 hrs; type: functional, cell-based; details: Cricetulus griseus, V79, 18 h
V79 [6] = experiment: Selectivity ratio of IC50 for V79 NTR-ve cells to IC50 for V79 NTRpuro cells; type: functional, Cricetulus griseus
EMT6 [7] = experiment: Antiproliferative activity against mouse EMT6 NTRpuro cells after 18 hrs; type: functional, cell-based; details: EMT6, 18 h
[8] = Selectivity ratio of IC50 for Skov3 NTR-ve cells to IC50 for Skov3 NTRneo cells; type: functional, Homo sapiens
V79 [9] = experiment: Clonogenic survival of V79 NTRoua cells after 5 hrs by MCL assay; type: functional, Cricetulus griseus
[10] = Antiproliferative activity against human Skov3 NTRneo cells after 18 hrs; type: functional, cell-based; details: SK-OV-3, 18 h
V79 [11] = experiment: Antiproliferative activity against chinese hamster V79 NTRpuro cells after 18 hrs; type: functional, cell-based; details: Cricetulus griseus, V79, 18 h
EMT6 [12] = experiment: Selectivity ratio of IC50 for EMT6 NTR-ve cells to IC50 forEMT6 NTRpuro cells; type: functional, Mus musculus
V79 [13] = experiment: Clonogenic survival of 3% V79 NTRpuro cells in co-cultures with 97% V79 NTRoua after 5 hrs by MCL assay; type: functional, Cricetulus griseus; how it was run: as §2
V79 [14] = experiment: Clonogenic survival ratio of 3% V79 NTRpuro cells to 97% V79 NTRoua cells in co-culture; type: functional, Cricetulus griseus; how it was run: as §2
WiDr [15] = experiment: Antitumor activity against human 100% WiDr NTRneo tumor cells injected in CD1 nude mouse assessed as growth delay at 1330 umol/kg, ip in DMSO; type: functional
How it was run: (§3)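 WiDr-NTRneo tumours (100% NTR+ve, or 1:9 NTR+ve:NTR-ve mixtures) in CD-1 nude mice, given a single i.p. dose at MTD. Read-out is median growth delay to 15 mm mean diameter, plus tumours not palpable 100 days after treatment. Aziridine given at 200 µmol/kg as positive control in every experiment.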

EMT6 [16] = experiment: Antiproliferative activity against mouse wild type EMT6 NTR-ve cells after 18 hrs; type: functional, cell-based; details: EMT6, 18 h
[17] = Partition coefficient at pH 7.4 by shake-flask method; type: physicochemical; details: octanol/water
How it was run: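 Octanol-water partition coefficient by shake-flask at pH 7.4, reported with SEM.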

[18] = Stability in alpha MEM at 37 degC after 24 hrs; type: physicochemical; details: read-out: Stability
How it was run: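 Percent parent compound remaining, by HPLC, after holding in α-MEM with 5% fetal calf serum at 37 °C for 24 h.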

WiDr [19] = experiment: Selectivity ratio of IC50 for WiDr NTR-ve cells to IC50 for WiDr NTRneo cells; type: functional, Homo sapiens
[20] = Antiproliferative activity against human wild type Skov3 NTR-ve cells after 18 hrs; type: functional, cell-based
WiDr [21] = experiment: Antiproliferative activity against human wild type WiDr NTR-ve cells after 18 hrs; type: functional, cell-based
WiDr [22] = experiment: Antitumor activity against mixed human 10% WiDr NTRneo/ 90% WiDr tumor cells injected in CD1 nude mouse assessed as growth delay at 1330 umol/kg, ip in DMSO; type: functional; how it was run: as §3
WiDr [23] = experiment: Antitumor activity against human 100% WiDr NTRneo tumor cells injected in CD1 nude mouse assessed as growth delay at 200 umol/kg, ip in DMA/PEG; type: functional; how it was run: as §3
[24] = Toxicity in ip dosed CD1 nude mouse in DMA/PEG; type: organism-based; details: in vivo; how it was run: as §1
WiDr [25] = experiment: Antitumor activity against mixed human 10% WiDr NTRneo/ 90% WiDr tumor cells injected in CD1 nude mouse assessed as growth delay at 200 umol/kg, ip in DMA/PEG; type: functional; how it was run: as §3
EMT6 [26] = experiment: Antitumor activity against mixed mouse EMT6/EMT6 NTRpuro cells injected in CD1 nude mouse assessed as cell kill at 200 umol/kg, ip in DMA/PEG after 18 hrs; type: functional

| SMILES | solubility [1] | IC50 (WiDr [2]) | MTD [3] | Activity (V79 [4]) | IC50 (V79 [5]) | Ratio IC50 (V79 [6]) | IC50 (EMT6 [7]) | Ratio IC50 [8] | Activity (V79 [9]) | IC50 [10] | IC50 (V79 [11]) | Ratio IC50 (EMT6 [12]) | Activity (V79 [13]) | Ratio (V79 [14]) | IC50 (EMT6 [16]) | logD [17] | remaining at 24 h [18] | Ratio IC50 (WiDr [19]) | IC50 [20] | IC50 (WiDr [21]) | also measured |
| --- | --- | --- | --- | --- | --- | --- | --- | --- | --- | --- | --- | --- | --- | --- | --- | --- | --- | --- | --- | --- | --- |
| CS(=O)(=O)OCCN(CCI)c1cc(C(N)=O)c([N+](=O)[O-])cc1[N+](=O)[O-] | 200 µM (≈ 100 µg/mL) | 0.41 µM | 1330 µmol/kg | 12 µM | 101 µM | 311 | 0.17 µM | 328 | >200 µM | 0.31 µM | 0.29 µM | 529 | 4.2 µM | 0.35 | 79 µM | 0.74 | 72% | 172 | 97 µM | 70 µM | Activity (WiDr [15]): >82 days; Activity (WiDr [22]): 15 days |
| CS(=O)(=O)OCCN(CCBr)c1cc(C(=O)NCCO)c([N+](=O)[O-])cc1[N+](=O)[O-] | 1700 µM (≈ 849 µg/mL) | 0.78 µM | – | – | 633 µM | 620 | 0.2 µM | 467 | – | 0.61 µM | 1 µM | 1330 | – | – | 219 µM | 0.46 | 70% | 250 | 286 µM | 194 µM | – |
| NC(=O)c1cc(N2CC2)c([N+](=O)[O-])cc1[N+](=O)[O-] [TRETAZICAR] | – | 1.14 µM | – | 173 µM | 374 µM | 2090 | 0.098 µM | 317 | 1400 µM | 0.64 µM | 0.26 µM | 947 | 23 µM | 0.14 | 83 µM | 0.14 | – | 51.1 | 174 µM | 54.5 µM | Activity (WiDr [23]): >88 days; MTD [24]: 200 µmol/kg; Activity (WiDr [25]): 14 days; LCK (EMT6 [26]): 3.16 |
| O=C(NCCO)c1cc(N(CCI)CCI)c([N+](=O)[O-])cc1[N+](=O)[O-] | 400 µM (≈ 231 µg/mL) | 0.882 µM | – | 10 µM | – | – | – | – | 122 µM | – | – | – | 5.5 µM | – | – | – | 23% | 31.7 | – | 28 µM | – |
| CS(=O)(=O)OCCN(CCBr)c1cc(C(=O)NCC(O)CO)c([N+](=O)[O-])cc1[N+](=O)[O-] (stereo unspecified) | 1300 µM (≈ 688 µg/mL) | 3 µM | 1330 µmol/kg | >1300 µM | 733 µM | 1660 | 1.6 µM | 640 | >1300 µM | 1.7 µM | 1 µM | 527 | 70 µM | <0.05 | 712 µM | -0.05 | 63% | 272 | 1110 µM | 804 µM | Activity (WiDr [15]): 55 days; Activity (WiDr [22]): 9 days |
| O=C(NCCO)c1cc(N(CCBr)CCBr)c([N+](=O)[O-])cc1[N+](=O)[O-] | 320 µM (≈ 155 µg/mL) | 0.34 µM | – | 17 µM | 80 µM | 203 | 0.08 µM | 270 | 150 µM | 0.3 µM | 0.43 µM | 871 | 5.2 µM | – | 70 µM | 1.69 | 76% | 182 | 81 µM | 61 µM | – |
